The source made the active and inactive calls. The calls are words filed in the database; no cut-off is given here.
Assays:
[1] = molecular target: T1, Fatty-acid amide hydrolase 1 (Rattus norvegicus) (UniProt P97612); assay: Inhibition of FAAH in rat brain microsome using pyrenylbutanamide as substrate after 60 mins by HPLC analysis; format: microsomes
T1 sequence (whole entry): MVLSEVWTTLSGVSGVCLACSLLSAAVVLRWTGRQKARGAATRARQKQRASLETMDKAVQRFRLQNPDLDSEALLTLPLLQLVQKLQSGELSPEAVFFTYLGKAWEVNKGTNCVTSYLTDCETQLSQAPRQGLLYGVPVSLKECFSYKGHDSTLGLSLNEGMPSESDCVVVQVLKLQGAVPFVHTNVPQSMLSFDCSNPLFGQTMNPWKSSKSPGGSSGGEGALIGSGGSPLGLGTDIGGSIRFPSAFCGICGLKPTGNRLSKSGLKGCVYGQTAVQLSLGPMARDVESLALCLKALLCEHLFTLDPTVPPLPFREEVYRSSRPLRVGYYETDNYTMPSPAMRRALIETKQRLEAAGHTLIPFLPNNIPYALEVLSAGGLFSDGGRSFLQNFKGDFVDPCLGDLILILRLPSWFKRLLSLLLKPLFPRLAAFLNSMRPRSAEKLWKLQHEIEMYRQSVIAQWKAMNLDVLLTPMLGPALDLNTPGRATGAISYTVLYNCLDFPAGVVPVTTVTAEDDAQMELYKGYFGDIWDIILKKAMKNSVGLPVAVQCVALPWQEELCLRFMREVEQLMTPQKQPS
Outline: (§1)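 Rat brain preparations were used as the FAAH or MAGL enzyme source. Compounds were tested at 10 μM and the extract at 50 μg/mL, read as percent inhibition.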

Cannabinoid receptor 1 [2] = molecular target: T2, Cannabinoid receptor 1 (Homo sapiens, UniProt P21554); assay: Agonist activity at recombinant human CB1 receptor expressed in CHO cells assessed as inhibition of forskolin-induced cAMP accumulation at 100 uM after 5 mins by cAMP-competition binding assay relative to CP55,940; format: functional, cell-based
Outline: (§2)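 Forskolin (10 μM)-stimulated cAMP accumulation in CHO cells stably expressing the human CB1 or CB2 receptor. Test agents at 100 μM. Efficacy given as a percentage of the maximal effect of the full agonist CP55,940 (1 μM), taken as 100%. At least three independent experiments, each run in duplicate.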

Cannabinoid receptor 1 [3] = molecular target: T2, Cannabinoid receptor 1; assay: Agonist activity at recombinant human CB1 receptor expressed in CHO cells assessed as inhibition of forskolin-induced cAMP accumulation after 5 mins by cAMP-competition binding assay; format: functional, cell-based
Cannabinoid receptor 2 [4] = molecular target: T3, Cannabinoid receptor 2 (Homo sapiens, UniProt P34972); assay: Agonist activity at recombinant human CB2 receptor expressed in CHO cells assessed as inhibition of forskolin-induced cAMP accumulation after 5 mins by cAMP-competition binding assay; format: functional, cell-based
Cannabinoid receptor 1 [5] = molecular target: T2, Cannabinoid receptor 1; assay: biochemical; format: cell-based, CHO
Cannabinoid receptor 2 [6] = molecular target: T3, Cannabinoid receptor 2; assay: Displacement of [3H]CP55,940 from recombinant human CB2 receptor expressed in CHO cells after 2 hrs by liquid scintillation counting; format: cell-based
[7] = molecular target: T4, Monoglyceride lipase (Rattus norvegicus) (UniProt Q8R431); assay: Inhibition of MAGL in rat brain microsome using pyrenylbutanamide as substrate after 60 mins by HPLC analysis; format: microsomes; outline: as §1
T4 sequence (whole entry): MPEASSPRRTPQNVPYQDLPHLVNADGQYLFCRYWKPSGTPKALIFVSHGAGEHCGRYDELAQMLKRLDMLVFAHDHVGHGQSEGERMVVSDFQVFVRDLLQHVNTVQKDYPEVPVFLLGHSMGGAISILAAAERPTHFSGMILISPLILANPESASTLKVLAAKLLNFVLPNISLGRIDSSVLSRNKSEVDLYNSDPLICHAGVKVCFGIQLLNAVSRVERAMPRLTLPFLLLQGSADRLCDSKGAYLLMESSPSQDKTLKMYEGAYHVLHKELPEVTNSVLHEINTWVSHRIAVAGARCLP

Cannabinoid receptor 2 [8] = molecular target: T3, Cannabinoid receptor 2; assay: Agonist activity at recombinant human CB2 receptor expressed in CHO cells assessed as inhibition of forskolin-induced cAMP accumulation at 100 uM after 5 mins by cAMP-competition binding assay relative to CP55,940; format: functional, cell-based; outline: as §2
[9] = molecular target: G-protein coupled receptor 55 (Homo sapiens) (UniProt Q9Y2T6); assay: Antagonist activity at human GPR55 expressed in CHO cells assessed as inhibition of LPI-induced beta-arrestin translocation at 10 uM after 90 mins by luminescence assay; format: cell-based
Outline: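 Human GPR55 expressed recombinantly in CHO cells. β-Arrestin recruitment stimulated by LPI (1 μM) was read as luminescence by β-galactosidase enzyme fragment complementation. Test agents at 10 μM, extract at 50 μg/mL, with the LPI response set to 100%. KB derived from the rightward shift of the LPI concentration-response curve with antagonist present at 10 μM. Three independent experiments in duplicate.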

Cannabinoid receptor 2 [10] = molecular target: T3, Cannabinoid receptor 2; assay: Partial agonist activity at recombinant human CB2 receptor expressed in CHO cells assessed as inhibition of forskolin-induced cAMP accumulation at 100 uM after 5 mins by cAMP-competition binding assay relative to CP55,940; format: functional, cell-based
Outline: (§3)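 CHO cells recombinantly expressing human CB1 or CB2 receptor; forskolin (10 μM)-stimulated cAMP accumulation inhibited by test compound over a concentration range. Efficacy measured at 100 μM relative to the maximal effect of full agonist CP55,940 (1 μM) = 100%. EC50 from concentration-response curves; at least three independent experiments in duplicate, means ± SEM.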

Cannabinoid receptor 2 [11] = molecular target: T3, Cannabinoid receptor 2; conditions: CHO, 10 uM
[12] = molecular target: G-protein coupled receptor 55 (Homo sapiens) (UniProt Q9Y2T6); assay: Antagonist activity at human GPR55 expressed in CHO cells assessed as inhibition of LPI-induced beta-arrestin translocation after 90 mins by luminescence assay; format: cell-based
Outline: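 CHO cells expressing human GPR55; β-arrestin recruitment read as luminescence by β-galactosidase enzyme fragment complementation. LPI agonist curves run with and without test compound at 10 μM, giving a parallel shift from which KB was derived; single-point inhibition tested against LPI at 1 μM (100%). Three independent experiments in duplicate, means ± SEM.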

Cannabinoid receptor 1 [13] = molecular target: T2, Cannabinoid receptor 1; assay: Partial agonist activity at recombinant human CB1 receptor expressed in CHO cells assessed as inhibition of forskolin-induced cAMP accumulation at 100 uM after 5 mins by cAMP-competition binding assay relative to CP55,940; format: functional, cell-based; outline: as §3
CHO = assay: Ratio of EC50 for recombinant human CB1 receptor expressed in CHO cells to recombinant human CB2 receptor expressed in CHO cells assessed as inhibition of forskolin-induced cAMP accumulation; format: cell-based

T3 sequence (P34972 whole entry): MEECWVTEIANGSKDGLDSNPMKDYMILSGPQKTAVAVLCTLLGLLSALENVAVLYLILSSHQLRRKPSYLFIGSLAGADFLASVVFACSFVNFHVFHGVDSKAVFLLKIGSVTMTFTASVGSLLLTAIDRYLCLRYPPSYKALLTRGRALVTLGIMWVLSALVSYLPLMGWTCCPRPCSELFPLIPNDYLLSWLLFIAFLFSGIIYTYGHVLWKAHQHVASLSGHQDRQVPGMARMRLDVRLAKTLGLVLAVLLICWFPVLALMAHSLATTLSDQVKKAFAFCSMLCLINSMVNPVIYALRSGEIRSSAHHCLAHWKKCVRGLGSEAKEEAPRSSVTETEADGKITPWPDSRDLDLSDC
T2 sequence (P21554 whole entry): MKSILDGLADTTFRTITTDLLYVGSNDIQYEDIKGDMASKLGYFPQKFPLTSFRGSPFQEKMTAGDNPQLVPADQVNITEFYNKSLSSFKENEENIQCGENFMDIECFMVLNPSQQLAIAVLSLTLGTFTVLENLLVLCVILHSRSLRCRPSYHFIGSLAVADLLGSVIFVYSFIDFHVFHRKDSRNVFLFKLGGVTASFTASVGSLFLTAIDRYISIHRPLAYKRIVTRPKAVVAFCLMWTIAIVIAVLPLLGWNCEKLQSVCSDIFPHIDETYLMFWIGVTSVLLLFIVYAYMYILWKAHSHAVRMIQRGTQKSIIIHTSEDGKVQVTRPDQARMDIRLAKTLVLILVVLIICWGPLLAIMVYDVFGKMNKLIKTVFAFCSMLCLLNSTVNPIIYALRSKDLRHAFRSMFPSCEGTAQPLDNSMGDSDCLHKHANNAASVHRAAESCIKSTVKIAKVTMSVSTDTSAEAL
Chain of G-protein coupled receptor 55 (Homo sapiens) (Q9Y2T6 whole entry, the tested form may be a part): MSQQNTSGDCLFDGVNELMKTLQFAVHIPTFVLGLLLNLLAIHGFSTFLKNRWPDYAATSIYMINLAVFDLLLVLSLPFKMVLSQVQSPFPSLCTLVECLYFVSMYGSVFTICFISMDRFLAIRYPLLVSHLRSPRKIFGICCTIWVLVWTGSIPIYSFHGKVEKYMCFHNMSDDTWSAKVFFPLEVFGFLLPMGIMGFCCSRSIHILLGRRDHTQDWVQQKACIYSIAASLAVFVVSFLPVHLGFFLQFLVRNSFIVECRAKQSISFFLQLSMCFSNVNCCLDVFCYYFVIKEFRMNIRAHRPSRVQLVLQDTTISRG

| Structure (SMILES) | inhibition [1] | Efficacy (Cannabinoid receptor 1 [2]) | EC50 (Cannabinoid receptor 1 [3]) | EC50 (Cannabinoid receptor 2 [4]) | Ki (Cannabinoid receptor 1 [5]) | Ki (Cannabinoid receptor 2 [6]) | inhibition [7] | Efficacy (Cannabinoid receptor 2 [8]) | inhibition [9] | EC50 (Cannabinoid receptor 2 [10]) | Efficacy (Cannabinoid receptor 2 [11]) | Kb [12] | EC50 (Cannabinoid receptor 1 [13]) | Ratio EC50 (CHO) |
| --- | --- | --- | --- | --- | --- | --- | --- | --- | --- | --- | --- | --- | --- | --- |
| C/C=C/c1ccc(O)c(-c2cc(/C=C/C)ccc2O)c1 | inactive | 134% | > 10 µM | 8.73 µM | > 10 µM | 3.14 µM | inactive | 55% | 0% |  |  |  |  |  |
| CCCc1ccc(O)c(-c2cc(CCC)ccc2O)c1 | inactive | 124% | 9.01 µM |  | 2.26 µM | 0.416 µM | inactive |  | 96% | 0.17 µM | 49% | 13.3 µM |  |  |
| CCCCCCC(C)(C)c1ccc([C@@H]2C[C@H](O)CC[C@H]2CCCO)c(O)c1 |  |  |  |  |  |  |  |  | 92% |  |  | 1.89 µM |  |  |
| C=CCc1ccc(O)c(-c2cc(CC(O)CO)ccc2O)c1 (racemic) | inactive |  |  |  | > 10 µM | > 10 µM | inactive |  | 4% |  |  |  |  |  |
| C=CCc1ccc(O)c(-c2ccc(O)c(CC=C)c2)c1 [HONOKIOL] | inactive | 168% | > 10 µM |  | 6.46 µM | 5.61 µM | inactive | 0% | 42% |  |  |  |  |  |
| C=CCc1ccc(O)c(-c2cc(CC=C)ccc2O)c1 [MAGNOLOL] | inactive | 62% |  |  | 3.15 µM | 1.44 µM | inactive | 31% | 0% | 3.28 µM |  |  | 18.3 µM | 6 |

From ChEMBL document CHEMBL2331083, “Magnolia Extract, Magnolol, and Metabolites: Activation of Cannabinoid CB2 Receptors and Blockade of the Related GPR55” (ACS Med Chem Lett, 2013)
